Experimental data: ChEMBL document CHEMBL1157135, “Synthesis and structure-activity relationships of potent 4-fluoro-2-cyanopyrrolidine dipeptidyl peptidase IV inhibitors” (Bioorg Med Chem, 2008)
Active and inactive are the calls of the source. The rule behind the calls is not given here.

Legend:
[1] = Drug level in Wistar rat plasma at 1 mg/kg, po after 2 hrs; type: ADME, organism-based; set-up: dose 1 mg/kg, route oral; settings: read-out: Drug uptake
How it was run: (§1)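 Male Wistar rats, 8 weeks old, fasted overnight; single oral dose 1 mg/kg as aqueous solution. Jugular vein blood (200 µL) at 0.5, 1, 2, 6 h; plasma deproteinized with acetonitrile, supernatant analysed by LC–MS/MS (C18 column, ammonium acetate/acetonitrile eluent, ESI).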

[2] = Drug level in Wistar rat plasma at 1 mg/kg, po after 0.5 hr; type: ADME, organism-based; set-up: dose 1 mg/kg, route oral; settings: read-out: Drug uptake; how it was run: as §1
[3] = Chemical stability in aqueous buffer solution at pH 6.8 after 6 hrs; type: physicochemical; settings: read-out: Stability
How it was run: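 Residual amount determined by reverse-phase HPLC (UV 210 nm, acetonitrile–H2O buffer elution at 1.0 mL/min) after 6 h incubation at 37 °C in pH 6.8 aqueous buffer; dihydrochloride salt used for one reference compound.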

[4] = Drug level in Wistar rat plasma at 1 mg/kg, po after 1 hr; type: ADME, organism-based; set-up: dose 1 mg/kg, route oral; settings: read-out: Drug uptake; how it was run: as §1
[5] = Drug level in Wistar rat plasma at 1 mg/kg, po after 6 hrs; type: ADME, organism-based; set-up: dose 1 mg/kg, route oral; settings: read-out: Drug uptake; how it was run: as §1
Rattus norvegicus [6] = experiment: Increase in insulin secretion in Zucker fatty rat plasma at 0.3 mg/kg, po after 30 mins by OGTT; type: functional, organism-based; set-up: dose 0.3 mg/kg
How it was run: (§2)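 Male Zucker fatty rats (lean controls), 10 weeks, fasted overnight, n = 6. Compound in distilled water given orally (0.1 or 0.3 mg/kg) 30 min before oral glucose 2 g/kg. Orbital sinus blood under ether anesthesia at set times; plasma glucose, insulin and DPP-IV activity measured. Mean ± SE; Dunnett's or Student's t-test vs vehicle.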

Rattus norvegicus [7] = experiment: Reduction of hyperglycemia in Zucker fatty rat at 0.3 mg/kg, po by after 30 mins OGTT; type: functional, organism-based; set-up: dose 0.3 mg/kg; how it was run: as §2
Rattus norvegicus [8] = experiment: Increase in insulin secretion in Zucker fatty rat plasma at 0.1 mg/kg, po after 30 mins by OGTT; type: functional, organism-based; set-up: dose 0.1 mg/kg; how it was run: as §2
Rattus norvegicus [9] = experiment: Reduction of hyperglycemia in Zucker fatty rat at 0.1 mg/kg, po after 30 mins by OGTT; type: functional, organism-based; set-up: dose 0.1 mg/kg; how it was run: as §2
Rattus norvegicus [10] = experiment: Inhibition of DPP4 activity in Zucker fatty rat plasma at 0.1 mg/kg, po after 15 mins by OGTT; type: functional, organism-based; set-up: dose 0.1 mg/kg; how it was run: as §2
Rattus norvegicus [11] = experiment: Inhibition of DPP4 activity in Zucker fatty rat plasma at 0.1 mg/kg, po upto 120 mins by OGTT; type: functional, organism-based; set-up: dose 0.1 mg/kg; how it was run: as §2
Rattus norvegicus [12] = experiment: Inhibition of DPP4 activity in Zucker fatty rat plasma at 0.3 mg/kg, po upto 120 mins by OGTT; type: functional, organism-based; set-up: dose 0.3 mg/kg; how it was run: as §2
Rattus norvegicus [13] = experiment: Inhibition of DPP4 activity in Zucker fatty rat plasma at 0.3 mg/kg, po after 15 mins by OGTT; type: functional, organism-based; set-up: dose 0.3 mg/kg; how it was run: as §2
Dipeptidyl peptidase 4 = Dipeptidyl peptidase 4 (Homo sapiens, UniProt P27487); type: cell-free, Plasma
Sequence of Dipeptidyl peptidase 4 (P27487 whole entry): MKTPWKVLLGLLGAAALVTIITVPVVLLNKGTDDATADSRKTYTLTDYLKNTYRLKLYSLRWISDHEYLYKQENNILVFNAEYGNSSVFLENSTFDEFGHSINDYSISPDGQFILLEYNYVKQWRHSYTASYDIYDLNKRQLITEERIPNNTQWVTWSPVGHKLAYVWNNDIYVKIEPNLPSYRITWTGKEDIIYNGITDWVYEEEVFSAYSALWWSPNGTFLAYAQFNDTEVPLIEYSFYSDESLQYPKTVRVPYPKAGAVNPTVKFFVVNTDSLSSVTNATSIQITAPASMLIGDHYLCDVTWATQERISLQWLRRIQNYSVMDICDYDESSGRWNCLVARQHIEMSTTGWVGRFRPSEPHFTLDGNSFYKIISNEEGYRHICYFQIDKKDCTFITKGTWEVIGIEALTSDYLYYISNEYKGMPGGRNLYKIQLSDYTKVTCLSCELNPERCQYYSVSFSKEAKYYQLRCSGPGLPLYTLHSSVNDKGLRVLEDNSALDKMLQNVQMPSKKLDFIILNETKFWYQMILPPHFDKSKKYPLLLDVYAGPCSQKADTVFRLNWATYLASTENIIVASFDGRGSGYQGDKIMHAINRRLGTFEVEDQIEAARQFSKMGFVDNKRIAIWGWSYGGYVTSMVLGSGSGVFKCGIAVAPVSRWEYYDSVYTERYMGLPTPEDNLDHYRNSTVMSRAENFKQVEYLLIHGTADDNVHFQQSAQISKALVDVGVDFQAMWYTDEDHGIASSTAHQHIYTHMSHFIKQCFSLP

SMILES	concentration at 2 h [1]	concentration at 0.5 h [2]	remaining at 6 h [3]	concentration at 1 h [4]	concentration at 6 h [5]	IC50 (Dipeptidyl peptidase 4)	further results
CC[C@H](C)[C@@H](N)C(=O)N1C[C@@H](F)C[C@H]1C#N	5 ng/mL	195 ng/mL	70%	24 ng/mL	1 ng/mL		
CC(C)(CO)NCC(=O)N1C[C@@H](F)C[C@H]1C#N	168 ng/mL	355 ng/mL	96%	274 ng/mL	31 ng/mL		Activity (Rattus norvegicus [6]): Active; Activity (Rattus norvegicus [7]): Active; Activity (Rattus norvegicus [8]): Active; Activity (Rattus norvegicus [9]): Active; Activity (Rattus norvegicus [10]): Active; Activity (Rattus norvegicus [11]): Active; Activity (Rattus norvegicus [12]): Active; Activity (Rattus norvegicus [13]): Active
C#CC(CC)(CC)NCC(=O)N1C[C@@H](F)C[C@H]1C#N						> 316 nM	
CC(C)CNCC(C)(C)NCC(=O)N1C[C@@H](F)C[C@H]1C#N						> 316 nM	

More lines, main results first:

concentration at 2 h [1]	concentration at 0.5 h [2]	remaining at 6 h [3]	concentration at 1 h [4]	concentration at 6 h [5]	IC50 (Dipeptidyl peptidase 4)	SMILES	further results
		86%				N#Cc1ccc(NCCNCC(=O)N2C[C@@H](F)C[C@H]2C#N)nc1	
8 ng/mL	157 ng/mL		62 ng/mL	6 ng/mL		N#Cc1ccc(NCCNCC(=O)N2C[C@@H](F)C[C@H]2C#N)nc1.O=C(O)/C=C\C(=O)O	
